# Assay results pooled from the literature.
# Each line is one published result; the experiments were not run side by side.
# CDK4: Cyclin-dependent kinase 4 (CDK4, Homo sapiens, UniProt P11802)
# CDK4 with cyclin D1: Cyclin-dependent kinase 4, with cyclin D1 (CDK4, Homo sapiens, UniProt P11802)
# CDK4 with cyclin D3: Cyclin-dependent kinase 4, with cyclin D3 (CDK4, Homo sapiens, UniProt P11802)
SMILES,target,test,conditions,remaining binding [%]
O=C(c1ccc(Nc2ncc(Cl)c(-c3cc4ccccc4s3)n2)cc1)N1CCC(N2CCCC2)CC1,CDK4,"binding, competition with immobilised ligand",1 µM,21
c1cnn2ncc(-c3ccnc(N4CCC45COC5)n3)c2c1,CDK4,binding,1 µM,78
O=C(c1ccc(Nc2ncc(Cl)c(-c3ccc(Cl)s3)n2)cc1)N1CCC(N2CCCC2)CC1,CDK4,"binding, competition with immobilised ligand",1 µM,1.3
FC(F)(F)c1ccc2c(c1)nc(-c1cccnc1)n2C1CC1,CDK4 with cyclin D1,"cell-free assay, competition with immobilised ligand",1 µM,100
N[C@H]1CCN(c2nccc(-c3cnn4ncccc34)n2)C1,CDK4,binding,1 µM,75
O=C(NCCCN1CCOCC1)c1ccc(Nc2ncc(Cl)c(-c3ccc(Cl)s3)n2)cc1,CDK4,"binding, competition with immobilised ligand",1 µM,50
F[C@@H]1CCN(c2nccc(-c3cnn4ncccc34)n2)C1,CDK4 with cyclin D3,binding,1 µM,92
O=C(Nc1c[nH]nc1C(=O)NC1CCNCC1)c1cc(F)cc(F)c1,CDK4 with cyclin D3,"binding, competition with immobilised ligand",1 µM,98
C=CC(=O)N1CCC(C(=O)NCC(=O)N2CCN(c3nc(-c4cnc(N)nc4C(F)F)nc(N4CCOCC4)n3)CC2)CC1,CDK4 with cyclin D3,"binding, competition with immobilised ligand",1 µM,100
C[C@@H](c1ccc(-n2cnc3c(N)ncnc32)cc1)N1CCc2nn(C)c(Cc3ccccc3)c2C1=O,CDK4 with cyclin D1,"binding, competition with immobilised ligand",0.1 µM,73
COc1cc(-c2cn(C3CCc4ccccc4N(CC(F)(F)F)C3=O)nn2)ccc1-n1ccc(C)n1 (stereo not shown),CDK4,"cell-free assay, competition with immobilised ligand",1 µM,53
CNC(=O)[C@@H]1CC[C@@H](n2c(-c3ccc4cnccc4c3)nc3ccc(C(=O)NCc4cccc(C(N)=O)c4)cc32)C1,CDK4 with cyclin D3,"binding, competition with immobilised ligand",1 µM,100
C[C@H]1CCN(c2nccc(-c3cnn4ncccc34)n2)C1,CDK4,binding,1 µM,95
c1cncc(-c2cccc(Nc3nccc(NC4CCCCC4)n3)c2)c1,CDK4 with cyclin D1,"binding, competition with immobilised ligand",10 µM,100
Cc1nccc(COC(=O)N2C[C@@H]3[C@@H](CNC(=O)c4ccc5[nH]nnc5c4)[C@@H]3C2)n1,CDK4 with cyclin D3,"cell-free assay, competition with immobilised ligand",1 µM,78
O=C(NCC1CCOCC1)c1n[nH]cc1NC(=O)c1c(F)cccc1F,CDK4 with cyclin D1,"binding, competition with immobilised ligand",1 µM,47
Nc1ncc2c(n1)-c1c([nH]c3ccc(C#CC4CC4)cc13)CCCC2,CDK4 with cyclin D3,"binding, competition with immobilised ligand",1 µM,93
CN(C)c1nccc(-c2cnc3ncccn23)n1,CDK4 with cyclin D3,binding,1 µM,48
COc1cnc(Nc2cccc(S(N)(=O)=O)c2)nc1N1CCN(c2ccccc2)C(=O)C1,CDK4 with cyclin D1,"binding, competition with immobilised ligand",1 µM,100
C[C@H](c1ccc(F)cc1)N(Cc1cccc(C(=O)O)c1)C(=O)c1cnc2ccccc2c1,CDK4 with cyclin D1,"cell-free assay, competition with immobilised ligand",1 µM,100
Cc1cnc(Nc2ccc(C(=O)N3CCC(N4CCCC4)CC3)cc2)nc1-c1cc2ccccc2s1,CDK4,"binding, competition with immobilised ligand",1 µM,40
CCCCN(CCCC)C(=O)CN1C[C@@H](c2cc(OC)c3c(c2)OCO3)[C@H](C(=O)O)[C@H]1CC(C)(C)CCC,CDK4,"cell-free assay, competition with immobilised ligand",1 µM,100
FC(F)(F)Oc1cccc(-c2cnc3ccc(-c4ccncc4)nn23)c1,CDK4,"cell-free assay, competition with immobilised ligand",5 µM,81
CN(C)c1ncc(F)c(-c2cnn3ncccc23)n1,CDK4,binding,1 µM,100
CCN1CCN(Cc2ccc(C(=O)Nc3ccc(C)c(Oc4ccc5c(c4)CC(=O)N5)c3)cc2C(F)(F)F)CC1,CDK4 with cyclin D1,"binding, competition with immobilised ligand",1 µM,79
Cc1nc(N2CC[C@@H](O)C2)ncc1-c1cc(C(F)(F)F)cc2[nH]ncc12,CDK4,"binding, competition with immobilised ligand",1 µM,63
COc1cnc(Nc2cccc(S(N)(=O)=O)c2)nc1N1CCN(c2ccccc2)CC1,CDK4 with cyclin D3,"binding, competition with immobilised ligand",1 µM,93
CC1CCCN1c1nccc(-c2cnn3ncccc23)n1 (stereo not shown),CDK4 with cyclin D3,binding,1 µM,100
CNCc1ccccc1-c1csc([C@H](C)Nc2nc(C)nc3cc(OC)c(OC)cc23)c1,CDK4 with cyclin D3,"cell-free assay, competition with immobilised ligand",1 µM,96
O=C(NCCCN1CCOCC1)c1ccc(Nc2nccc(-c3cc4ccccc4s3)n2)cc1,CDK4 with cyclin D3,"binding, competition with immobilised ligand",1 µM,72
C[C@@H]1CN(c2cc(-c3nn(C)c4ccc(OC5(C)CC5)cc34)ncn2)C[C@H](C)O1,CDK4 with cyclin D3,"cell-free assay, competition with immobilised ligand",1 µM,71
O=C(c1ccc(Nc2nccc(-c3cc4ccccc4s3)n2)cc1)N1CCC(N2CCCC2)CC1,CDK4 with cyclin D1,"binding, competition with immobilised ligand",1 µM,25
CN(c1nccc(-c2cnn3ncccc23)n1)C1CC1,CDK4,binding,1 µM,100
COc1ncc2cc3ccccc3nc2c1C#N,CDK4 with cyclin D1,"cell-free assay, competition with immobilised ligand",5 µM,82
